# Results of several laboratories.
# Each line is one published result; the experiments were not run side by side.
# Target: Serine/threonine-protein kinase pim-2 (PIM2, Homo sapiens, UniProt Q9P1W9)
Structure (SMILES),observed,technique,tested at,remaining binding [%]
Nc1ncc2c(n1)-c1c([nH]c3ccc(C#CC4CC4)cc13)CCCC2,binding,competition with immobilised ligand,1 µM,95
CO[C@@H](C)c1c(Nc2ccc([C@@H](N(C)C(=O)C3CCS(=O)(=O)CC3)C(F)(F)F)cc2)cnc2cc(Cl)nn12,cell-free assay,competition with immobilised ligand,1 µM,95
CN(C)c1nccc(-c2cnn3ncccc23)n1,binding,,1 µM,78
CCCOc1ccc([C@@H]2[C@@H](C(=O)O)[C@H](c3ccc4c(c3)OCO4)CN2CC(=O)Nc2c(CC)cccc2CC)cc1,cell-free assay,competition with immobilised ligand,1 µM,99
C[C@H]1CCN(c2nccc(-c3cnn4ncccc34)n2)C1,binding,,1 µM,81
CN(C)c1ncnc(-c2ccc3nc(Nc4cc(CN5CCN(C(=O)CC(F)(F)F)CC5)ccn4)[nH]c3c2)c1Cl,cell-free assay,competition with immobilised ligand,1 µM,100
C[C@@H]1CN(c2ccc3ncc(-c4ccc5[nH]nc(C6CC6)c5c4)n3n2)C[C@H](C)O1,binding,competition with immobilised ligand,50 nM,92
c1cnn2ncc(-c3ccnc(N4CCC45COC5)n3)c2c1,binding,,1 µM,64
C[C@@H](c1ccc(-n2cnc3c(N)ncnc32)cc1)N1CCc2nn(C)c(Cc3ccccc3)c2C1=O,binding,competition with immobilised ligand,0.1 µM,100
O=C(N[C@H]1CCCCC/C=C\C2C[C@@]2(C(=O)O)NC(=O)[C@@H]2C[C@@H](Oc3ccncc3)CN2C1=O)OC1CCCC1 (stereo partly drawn),binding,competition with immobilised ligand,1 µM,100
COc1cnc(Nc2cccc(S(N)(=O)=O)c2)nc1N1CCN(c2ccccc2)C(=O)C1,binding,competition with immobilised ligand,1 µM,100
CN(C(=O)c1ccccc1)c1cc(N(C)c2ccc3c(c2)CCc2ccc(C(=O)NCCN4CCOCC4)cc2C3=O)ccc1F,cell-free assay,competition with immobilised ligand,1 µM,72
COc1cnc(Nc2cccc(S(N)(=O)=O)c2)nc1N1CCN(c2ccccc2)CC1,binding,competition with immobilised ligand,1 µM,100
CCN1CCN(Cc2ccc(C(=O)Nc3ccc(C)c(Oc4ccc5c(c4)CC(=O)N5)c3)cc2C(F)(F)F)CC1,binding,competition with immobilised ligand,1 µM,97
O=C(NCCCN1CCOCC1)c1ccc(Nc2nccc(-c3cc4ccccc4s3)n2)cc1,binding,competition with immobilised ligand,1 µM,100
O=C(Nc1c[nH]nc1C(=O)NC1CCNCC1)c1cc(F)cc(F)c1,binding,competition with immobilised ligand,1 µM,96
O=C(c1ccc(Nc2ncc(Cl)c(-c3cc4ccccc4s3)n2)cc1)N1CCC(N2CCCC2)CC1,binding,competition with immobilised ligand,1 µM,100
COCCOc1nc(-c2ccc(Cl)nc2)nc2c1CN(C(=O)c1ncn3ccccc13)CC2,cell-free assay,competition with immobilised ligand,0.1 µM,98
N[C@H]1CCN(c2nccc(-c3cnn4ncccc34)n2)C1,binding,,1 µM,98
CN(C)CC#Cc1ccc(OCCCc2sc(N3CCc4cccc(C(=O)Nc5nc6ccccc6s5)c4C3)nc2C(=O)O)c(F)c1,cell-free assay,competition with immobilised ligand,1 µM,100
CN(c1nccc(-c2cnn3ncccc23)n1)C1CC1,binding,,1 µM,100
O=C(c1ccc(Nc2nccc(-c3cc4ccccc4s3)n2)cc1)N1CCC(N2CCCC2)CC1,binding,competition with immobilised ligand,1 µM,100
F[C@@H]1CCN(c2nccc(-c3cnn4ncccc34)n2)C1,binding,,1 µM,100
FC(F)(F)Oc1cccc(-c2cnc3ccc(-c4ccncc4)nn23)c1,cell-free assay,competition with immobilised ligand,5 µM,45
